Results taken from ChEMBL document CHEMBL4130513, “Jozilebomines A and B, Naphthylisoquinoline Dimers from the Congolese Liana Ancistrocladus ileboensis, with Antiausterity Activities against the PANC-1 Human Pancreatic Cancer Cell Line” (J Nat Prod, 2017).
Calls of active or inactive are those of the source. No cut-off for these calls is given here.

What was measured:
Trypanosoma cruzi = assay: Antitrypanosomal activity against Trypanosoma cruzi trypomastigote forms infected in rat L6 cells after 96 hrs by CPRG/Nonidet substrate based photometric method; type: functional, organism-based
[1] = Selectivity index, ratio of IC50 for rat L6 cells to IC50 for Plasmodium falciparum NF54; type: toxicity
HeLa = assay: Cytotoxicity against human HeLa cells assessed as reduction in cell viability after 72 hrs by CCK8 assay; type: functional, cell-based
Outline: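 HeLa cells (DMEM, 10% FBS) plated at 2 × 10^3/well and attached 24 h at 37 °C, 5% CO2. After a PBS wash, serially diluted samples in DMEM were added for 72 h, with paclitaxel as positive control. Cells were washed, given 10% WST-8 (CCK-8) in DMEM for 3 h, and A450 was read. Viability was taken from three-well means, corrected against blank and control.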

PANC-1 [2] = assay: Cytotoxicity against human PANC1 cells in DMEM measured after 24 hrs by WST8 assay; type: cell-based; conditions: panc-1, 24 h
Outline: (§1)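 PANC-1 cells seeded at 1.5 × 10^4/well, attached 24 h in DMEM at 37 °C, 5% CO2. After two PBS washes, exposed to serially diluted samples in nutrient-rich DMEM or nutrient-deprived medium (pH 7.4) for 24 h. Then WST-8 (10% in DMEM) for 3 h, A450 read. Viability is relative to control and blank wells. PC50 is the concentration killing 50% of cells preferentially in NDM.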

L6 = assay: Cytotoxicity against rat L6 cells after 72 hrs by alamar blue staining based fluorescence assay; type: cell-based
PANC-1 [3] = assay: Antiausteritic activity against human PANC1 cells in nutrient-deprived medium measured after 24 hrs by WST8 assay; type: functional; outline: as §1
Leishmania donovani = assay: Antileishmanial activity against Leishmania donovani amastigote forms after 72 hrs by alamar blue staining based fluorescence assay; type: functional, organism-based
[4] = system: Trypanosoma brucei rhodesiense; assay: Antitrypanosomal activity against Trypanosoma brucei rhodesiense bloodstream forms after 72 hrs by alamar blue staining based fluorescence assay; type: functional, organism-based
Plasmodium falciparum = assay: Antiplasmodial activity against Plasmodium falciparum NF54 assessed as reduction in [3H]hypoxanthine incorporation pretreated for 48 hrs followed by [3H]hypoxanthine addition measured after 24 hrs by liquid scintillation counting method; type: functional, organism-based
PANC-1 [5] = assay: Induction of morphological changes in human PANC1 cells assessed as cell membrane rupture at 5 uM after 24 hrs by ethidium bromide/acridine orange staining based microscopic analysis; type: functional
Outline: (§2)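 PANC-1 cells seeded at 1 × 10^6 per well and attached 24 h. After two PBS washes, treated in NDM with vehicle or 5 μM compound for 24 h. EB/AO dye mix (100 μg mL−1 each in PBS) added for 5 min. Imaged by phase contrast and red/green fluorescence at 20× objective.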

PANC-1 [6] = assay: Induction of morphological changes in human PANC1 cells assessed as disintegration of cell organelles at 5 uM after 24 hrs by ethidium bromide/acridine orange staining based microscopic analysis; type: functional; outline: as §2
PANC-1 [7] = assay: Inhibition of colony formation in human PANC1 cells pretreated for 24 hrs followed by compound washout measured after 10 days by crystal violet staining based assay; type: functional, cell-based
Outline: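 PANC-1 cells plated at 500/well in DMEM and attached 24 h at 37 °C, 5% CO2. Exposed 24 h to compound (1.25 and 2.5 μM) in DMEM or to DMEM alone. Washed with PBS, then grown 10 d in fresh DMEM. Fixed with 4% formaldehyde and stained with crystal violet for 10 min. Colony area quantified; three independent experiments.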

| Structure (SMILES) | Ratio IC50 [1] | PC50 (PANC-1 [3]) [µM] | IC50 (Plasmodium falciparum) [µM] | Activity (PANC-1 [5]) | Activity (HeLa) | Activity (PANC-1 [3]) | Activity (PANC-1 [6]) | inhibition (PANC-1 [7]) | also measured |
| --- | --- | --- | --- | --- | --- | --- | --- | --- | --- |
| COc1cc(C)c(-c2ccc3c(c2O)[C@@H](C)N[C@H](C)C3)c2ccc(-c3c(C)c(-c4ccc5c(c4O)[C@@H](C)N[C@H](C)C5)c4cccc(OC)c4c3O)c(O)c12 (atropisomer, axis not shown) [listing 1 of 2 here] | 160 | 2.24 | 0.043 | – | – | – | – | – | IC50 (Trypanosoma cruzi; l6): 23.8 µM; IC50 (HeLa; Homo sapiens, HeLa, 72 h): 1.08 µM; Activity (PANC-1 [2]): Non-Toxic; IC50 (L6; Rattus norvegicus, L6, 72 h): 6.85 µM; IC50 (Leishmania donovani; Leishmania donovani, 72 h): 89.7 µM; IC50 ([4]; Trypanosoma brucei, 72 h): 0.732 µM |
| COc1cc(C)c(-c2ccc3c(c2O)[C@@H](C)N[C@H](C)C3)c2ccc(-c3c(C)c(-c4ccc5c(c4O)[C@@H](C)N[C@H](C)C5)c4cccc(OC)c4c3O)c(O)c12 (atropisomer, axis not shown) [listing 2 of 2 here] | – | – | – | Active | Dose-dependent effect | Dose-dependent effect | Active | Dose-dependent effect | – |
| COc1cc(C)c(-c2ccc3c(c2O)[C@@H](C)N[C@H](C)C3)c2ccc(-c3c(C)c(-c4ccc5c(c4O)[C@@H](C)N[C@H](C)C5)c4cccc(OC)c4c3O)c(O)c12 (single isomer, unassigned; atropisomer 2) [listing 1 of 2 here] | 52.3 | 0.87 | 0.102 | – | – | – | – | – | IC50 (Trypanosoma cruzi; Trypanosoma cruzi, L6, 96 h): 21.9 µM; IC50 (HeLa; hela): 0.68 µM; IC50 (L6; l6): 5.33 µM; IC50 (Leishmania donovani): 55.8 µM; IC50 [4]: 1.03 µM |
| COc1cc(C)c(-c2ccc3c(c2O)[C@@H](C)N[C@H](C)C3)c2ccc(-c3c(C)c(-c4ccc5c(c4O)[C@@H](C)N[C@H](C)C5)c4cccc(OC)c4c3O)c(O)c12 (single isomer, unassigned; atropisomer 2) [listing 2 of 2 here] | – | – | – | Active | Dose-dependent effect | Dose-dependent effect | Active | Dose-dependent effect | – |
| COc1cc(C[C@H]2C(=O)OC[C@@H]2Cc2ccc(OC)c(OC)c2)ccc1O [ARCTIGENIN] | – | 0.83 | – | – | – | – | – | – | – |
